Measured values collected from several papers.
Each line is one published result; the experiments were not run side by side.
BRD9: Bromodomain-containing protein 9 (BRD9, Homo sapiens, UniProt Q9H8M2)
CNR2: Cannabinoid receptor 2 (CNR2, Homo sapiens, UniProt P34972)

COc1cc(-c2cc(C(C)=O)n3ccccc23)c(OC)cc1C(=O)N1CCOCC1  ΔTm (BRD9; thermal stability, DSF; 200 µM): 13.8 °C
CC(=O)ON=C1C=CC(=C(C#N)c2ccccc2)C=C1  activity vs control (Serine/threonine-protein kinase haspin (HASPIN, Homo sapiens, UniProt Q8TF76); enzyme activity, inhibitor, ADP detection; 2 µM): 76%
CCN1/C(=C/C(C)=O)Sc2ccc(F)cc21  inhibition (CNR2; ligand displacement, radioligand; 10 µM): 16.8%
Cc1ncc(-c2cc3cc(-c4c(C)ccc(O)c4C)cnc3[nH]2)cn1  inhibition (Membrane-associated tyrosine- and threonine-specific cdc2-inhibitory kinase (PKMYT1, Homo sapiens, UniProt Q99640); cell-free assay, TR-FRET; 0.1235 µM): 97.2%
C#Cc1cc(-c2cc(Nc3nc(N[C@@H](C)c4ccc(F)cn4)ncc3Cl)n[nH]2)ccc1C=O  inhibition (G protein-coupled receptor kinase 6 (GRK6, Homo sapiens, UniProt P43250); enzyme activity, inhibitor; 0.2 µM): 18.9%
CCCCC(=O)Nc1ccc(-c2ccc3ncn(CCC)c(=O)c3c2)cn1  remaining binding (Activin receptor type-2A (ACVR2A, Homo sapiens, UniProt P27037); binding, competition with immobilised ligand; 0.5 µM): 95%
NC/C(=C\F)COc1cccc(Cn2c(=S)[nH]c(=O)c3[nH]cnc32)c1  inhibition (Ileal sodium/bile acid cotransporter (SLC10A2, Homo sapiens, UniProt Q12908); transporter uptake, inhibitor; 30 µM): < 50%
COc1cc(-c2cc(C(C)=O)n3ccccc23)cc(OC)c1CN(C)C  ΔTm (BRD9; thermal stability, DSF; 200 µM): 16.5 °C
C1=C/COCc2cc(ccc2OCCN2CCCC2)Nc2nccc(n2)-c2cccc(c2)COC/1  remaining binding (Cyclin-dependent kinase-like 3 (CDKL3, Homo sapiens, UniProt Q8IVW4); binding; 0.1 µM): 5.9%
CC(=O)c1cc(-c2cccc(C(F)(F)F)c2)c2ccccn12  ΔTm (BRD9; thermal stability, DSF; 200 µM): 3 °C
COc1ccc2oc(-c3ccc4nc(N)oc4c3)c/c(=N\c3ccccc3NC(=O)CCN)c2c1  remaining binding (Phosphatidylinositol 5-phosphate 4-kinase type-2 alpha (PIP4K2A, Homo sapiens, UniProt P48426); binding; 1 µM): 108%
CCN(C)Cc1c(OC)cc(-c2cc(C(C)=O)n3ccccc23)cc1OC  ΔTm (BRD9; thermal stability, DSF; 200 µM): 15.5 °C
Cc1cc(O)c(-c2ccc([C@@H](C)CN(C)C)cc2)c2c1[nH]c(=O)c1sccc12  inhibition (STE20-related kinase adapter protein beta (Homo sapiens, UniProt Q9C0K7); enzyme activity, inhibitor; 0.1 µM, lysate): 18.9%
COc1cc(-c2cc(C(C)=O)n3ccccc23)c(OC)cc1C(C)=O  ΔTm (BRD9; thermal stability, DSF; 200 µM): 7.5 °C
CN(C)CCOC(=O)COc1ccc(Cl)cc1  inhibition (CNR2; ligand displacement, radioligand; 1 µM, cell membranes): -3.85%
